The source of these data is ChEMBL document CHEMBL4130562, “Design, Synthesis, and Antibacterial Evaluation of Oxazolidinones with Fused Heterocyclic C-Ring Substructure” (ACS Med Chem Lett, 2017).

Data set [1] in a line: Lipophilicity, log D of the compound at pH 7.4. It is filed as physicochemical. As to conditions: buffer.
Data set [2] has as its system Staphylococcus aureus. The experiment in a line: Antibacterial activity against Staphylococcus aureus ATCC 29213 by microbroth dilution method. It is filed as functional.
In data set [3] the test system is Streptococcus pyogenes. The experiment in a line: Antibacterial activity against Streptococcus pyogenes ATCC 19615 by microbroth dilution method. It is filed as functional.
For data set [4], the system named is Staphylococcus aureus. The data set can be described thus: Antibacterial activity against linezolid-resistant Staphylococcus aureus by microbroth dilution method. It is filed as functional.
The nature of data set [5]: Solubility in pH 1.2 buffer. Format: physicochemical. The method, boiled down:
(§1)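 Aqueous solubility was measured in buffers at pH 1.2 and pH 6.8 and reported in μg/mL.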

Data set [6] has as its target T1, CYP2C8 (Homo sapiens, UniProt P10632).
T1 sequence (P10632 whole entry): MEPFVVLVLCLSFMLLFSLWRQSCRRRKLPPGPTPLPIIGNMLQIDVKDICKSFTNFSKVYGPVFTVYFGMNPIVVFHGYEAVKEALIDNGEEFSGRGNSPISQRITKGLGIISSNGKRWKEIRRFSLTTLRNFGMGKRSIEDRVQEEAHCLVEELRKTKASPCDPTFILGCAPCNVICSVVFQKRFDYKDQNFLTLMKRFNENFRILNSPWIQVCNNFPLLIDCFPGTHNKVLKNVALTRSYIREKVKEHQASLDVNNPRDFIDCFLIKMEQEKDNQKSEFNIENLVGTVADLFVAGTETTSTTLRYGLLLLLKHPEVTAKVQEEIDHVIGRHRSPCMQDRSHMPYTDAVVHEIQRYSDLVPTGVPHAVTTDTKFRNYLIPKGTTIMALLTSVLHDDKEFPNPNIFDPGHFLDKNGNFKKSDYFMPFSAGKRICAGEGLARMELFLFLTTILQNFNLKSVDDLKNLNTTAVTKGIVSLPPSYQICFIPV
The experiment in a line: Inhibition of CYP2C8 (unknown origin) at 10 uM. Format: ADME. The method, boiled down:
(§2)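 Each test compound was tested at a single concentration of 10 μM against CYP1A2, 2C8, 2C9, 2C19, 2D6 and 3A4. Results are reported as percent inhibition.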

For data set [7], the system named is Enterococcus faecalis. The experiment in a line: Antibacterial activity against Enterococcus faecalis ATCC 29212 by microbroth dilution method. It is filed as functional.
Data set [8] has as its system Streptococcus pneumoniae. The experiment in a line: Antibacterial activity against Streptococcus pneumoniae 55143 by microbroth dilution method. Format: functional.
Data set [9] has as its system Haemophilus influenzae. The experiment in a line: Antibacterial activity against Haemophilus influenzae ATCC 49247 by microbroth dilution method. It is filed as functional.
Data set [10] can be described thus: Solubility in pH 6.8 buffer. It is filed as physicochemical. The essentials:
as §1

Data set [11] has as its system Enterococcus faecium. The data set can be described thus: Antibacterial activity against Enterococcus faecium 19434 by microbroth dilution method. Format: functional.
Data set [12] has as its target CYP2C9 (Homo sapiens, UniProt P11712). The data set can be described thus: Inhibition of CYP2C9 (unknown origin) at 10 uM. Format: ADME. The essentials:
as §2

The target in data set [13] is CYP2C19 (Homo sapiens, UniProt P33261). The data set can be described thus: Inhibition of CYP2C19 (unknown origin) at 10 uM. It is filed as ADME. The essentials:
as §2

Data set [14] relates to Staphylococcus aureus. The data set can be described thus: Antibacterial activity against Staphylococcus aureus ATCC 33591 by microbroth dilution method. Format: functional.
Data set [15] addresses CYP3A4 (Homo sapiens, UniProt P08684). The experiment in a line: Inhibition of CYP3A4 (unknown origin) at 10 uM. It is filed as ADME. The essentials: as §2
Data set [16] is described as follows: Metabolic stability in mouse liver microsomes assessed as parent compound remaining level. It is filed as ADME, microsome. The method, boiled down:
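Compound was incubated with mouse liver microsomes to assess phase I metabolism. Read-out is percent of parent compound remaining.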

Data set [17] relates to Staphylococcus aureus. The data set can be described thus: Antibacterial activity against Staphylococcus aureus ATCC 6538P by microbroth dilution method. It is filed as functional.
The test system of data set [18] is Staphylococcus aureus. The experiment in a line: Antibacterial activity against methicillin-resistant Staphylococcus aureus 1201984 by microbroth dilution method. Format: functional.
The target in data set [19] is T2, CYP1A2 (Homo sapiens, UniProt P05177).
T2 sequence (P05177 whole entry): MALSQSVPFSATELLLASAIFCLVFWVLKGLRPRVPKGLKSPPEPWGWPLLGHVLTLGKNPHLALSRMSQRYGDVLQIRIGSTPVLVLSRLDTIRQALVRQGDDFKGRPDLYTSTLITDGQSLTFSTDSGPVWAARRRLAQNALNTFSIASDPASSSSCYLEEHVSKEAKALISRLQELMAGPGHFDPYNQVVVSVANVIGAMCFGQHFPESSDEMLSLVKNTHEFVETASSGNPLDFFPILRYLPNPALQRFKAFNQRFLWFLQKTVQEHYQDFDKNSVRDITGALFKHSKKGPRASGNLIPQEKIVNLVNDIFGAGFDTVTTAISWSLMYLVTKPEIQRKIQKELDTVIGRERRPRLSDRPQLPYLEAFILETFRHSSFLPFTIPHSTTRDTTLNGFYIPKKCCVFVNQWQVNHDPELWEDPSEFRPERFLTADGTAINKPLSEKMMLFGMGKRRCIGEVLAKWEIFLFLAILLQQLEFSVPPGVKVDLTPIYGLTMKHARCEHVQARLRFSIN
The experiment in a line: Inhibition of CYP1A2 (unknown origin) at 10 uM. It is filed as ADME. The essentials: as §2

Data set [20] deals with Staphylococcus epidermidis. The data set can be described thus: Antibacterial activity against Staphylococcus epidermidis ATCC 14990 by microbroth dilution method. It is filed as functional.
Data set [21] concerns the target CYP2D6 (Homo sapiens, UniProt P10635). The experiment in a line: Inhibition of CYP2D6 (unknown origin) at 10 uM. It is filed as ADME. The method, boiled down: as §2

SMILES strings stand for the structures. ≈ marks a conversion by molar mass, not a printed value. A value given as a limit tells only on which side of the number the result lay.

CYP2D6, sequence (P10635 whole entry): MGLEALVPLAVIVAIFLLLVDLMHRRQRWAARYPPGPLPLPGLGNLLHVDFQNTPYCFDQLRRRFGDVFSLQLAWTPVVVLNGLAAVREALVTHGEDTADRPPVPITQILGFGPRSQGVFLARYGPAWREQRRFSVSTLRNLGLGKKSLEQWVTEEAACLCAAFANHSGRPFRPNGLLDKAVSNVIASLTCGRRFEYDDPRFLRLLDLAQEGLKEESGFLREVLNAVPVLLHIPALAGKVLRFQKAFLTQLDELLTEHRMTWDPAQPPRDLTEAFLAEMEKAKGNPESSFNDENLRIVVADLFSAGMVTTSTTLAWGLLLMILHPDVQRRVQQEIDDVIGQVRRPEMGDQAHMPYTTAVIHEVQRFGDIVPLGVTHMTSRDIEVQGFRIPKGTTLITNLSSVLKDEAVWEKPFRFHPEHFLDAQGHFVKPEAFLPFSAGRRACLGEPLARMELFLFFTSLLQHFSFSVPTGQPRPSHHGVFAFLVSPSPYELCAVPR
CYP3A4, sequence (P08684 whole entry): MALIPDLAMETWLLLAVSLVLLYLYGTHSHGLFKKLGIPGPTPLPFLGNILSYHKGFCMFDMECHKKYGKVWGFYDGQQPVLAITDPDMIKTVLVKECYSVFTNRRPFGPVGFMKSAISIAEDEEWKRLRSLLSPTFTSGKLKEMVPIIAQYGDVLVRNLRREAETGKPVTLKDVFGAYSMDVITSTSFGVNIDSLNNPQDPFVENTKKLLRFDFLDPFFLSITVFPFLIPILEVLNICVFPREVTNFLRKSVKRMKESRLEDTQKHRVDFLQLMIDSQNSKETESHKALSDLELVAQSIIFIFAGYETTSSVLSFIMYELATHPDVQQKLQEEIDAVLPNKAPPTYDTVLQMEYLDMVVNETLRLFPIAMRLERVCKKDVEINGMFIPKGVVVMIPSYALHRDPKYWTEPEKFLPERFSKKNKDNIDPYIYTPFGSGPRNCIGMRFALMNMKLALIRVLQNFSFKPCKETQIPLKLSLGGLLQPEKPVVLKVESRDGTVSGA
CYP2C19, sequence (P33261 whole entry): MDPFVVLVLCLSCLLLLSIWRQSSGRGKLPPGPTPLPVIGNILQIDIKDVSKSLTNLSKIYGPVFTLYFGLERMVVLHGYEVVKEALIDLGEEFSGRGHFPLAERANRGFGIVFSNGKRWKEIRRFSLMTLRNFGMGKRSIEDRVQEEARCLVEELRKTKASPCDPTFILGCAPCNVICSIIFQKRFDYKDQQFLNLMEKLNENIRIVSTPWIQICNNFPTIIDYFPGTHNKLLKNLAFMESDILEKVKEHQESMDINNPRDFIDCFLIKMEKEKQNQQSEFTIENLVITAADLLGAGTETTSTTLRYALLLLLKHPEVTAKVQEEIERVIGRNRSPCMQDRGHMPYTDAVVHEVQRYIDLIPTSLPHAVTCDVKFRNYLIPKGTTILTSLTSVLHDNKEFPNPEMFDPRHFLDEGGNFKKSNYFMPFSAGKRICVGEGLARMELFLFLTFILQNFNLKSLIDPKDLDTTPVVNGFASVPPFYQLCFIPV
CYP2C9, sequence (P11712 whole entry): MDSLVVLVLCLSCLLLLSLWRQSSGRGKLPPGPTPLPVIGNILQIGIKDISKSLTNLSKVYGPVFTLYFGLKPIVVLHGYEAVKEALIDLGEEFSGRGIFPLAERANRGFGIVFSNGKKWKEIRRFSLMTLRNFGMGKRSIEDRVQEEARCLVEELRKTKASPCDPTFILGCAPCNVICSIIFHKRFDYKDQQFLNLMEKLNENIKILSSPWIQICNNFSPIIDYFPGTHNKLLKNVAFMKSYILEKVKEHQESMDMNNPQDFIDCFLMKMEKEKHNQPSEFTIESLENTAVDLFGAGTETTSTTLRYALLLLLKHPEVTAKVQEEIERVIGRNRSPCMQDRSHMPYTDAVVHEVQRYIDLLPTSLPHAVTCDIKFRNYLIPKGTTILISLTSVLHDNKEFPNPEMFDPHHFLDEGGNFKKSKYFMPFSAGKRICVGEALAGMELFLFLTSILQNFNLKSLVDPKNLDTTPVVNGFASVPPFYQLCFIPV

Turning to `CC(=O)NC[C@H]1CN(c2ccc(-c3ccc4c(c3)NC(=O)CO4)c(F)c2)C(=O)O1`, the logD in data set [1] stood at 1.9. The MIC in data set [2] was determined as 0.125 µg/mL (≈ 0.313 µM); in data set [3] it was 0.06 µg/mL (≈ 0.15 µM); in [4] it was 1 µg/mL (≈ 2.5 µM); in data set [7], 0.03 µg/mL (≈ 0.0751 µM); in data set [8] it was 0.06 µg/mL (≈ 0.15 µM); in data set [9], 0.25 µg/mL (≈ 0.626 µM). The MIC was 0.03 µg/mL (≈ 0.0751 µM) in data set [11]; 0.5 µg/mL (≈ 1.25 µM) in data set [14]; 0.125 µg/mL (≈ 0.313 µM) in data set [17]; 0.5 µg/mL (≈ 1.25 µM) in data set [18]; 0.06 µg/mL (≈ 0.15 µM) in data set [20]. The solubility was 22 µg/mL (≈ 55.1 µM) in [5] and 15 µg/mL (≈ 37.6 µM) in data set [10]. The inhibition at 10 µM in [6] turned out to be 12%; in [12], 13%; in [13] it was 20%; in data set [15], 0%; in data set [19], 6%; in data set [21], 10%. In addition, the Stability in data set [16] came to 84%.

As for `O=C1COc2ccc(-c3ccc(N4C[C@H](CO)OC4=O)cc3F)cc2N1`, the pH-dependent lipophilicity (logD) in data set [1] was 1.9. For the same molecule, the MIC in data set [2] was 0.125 µg/mL (≈ 0.349 µM); in data set [3], less than 0.06 µg/mL; in data set [4], 1 µg/mL (≈ 2.79 µM); in data set [7] it was less than 0.06 µg/mL; in data set [8], less than 0.06 µg/mL; in data set [9], 0.5 µg/mL (≈ 1.4 µM). Further, the MIC was less than 0.06 µg/mL in data set [11]; 0.5 µg/mL (≈ 1.4 µM) in data set [14]; less than 0.06 µg/mL in data set [17]; 0.5 µg/mL (≈ 1.4 µM) in data set [18]; less than 0.06 µg/mL in data set [20]. In addition, the values for the solubility in data set [5] and in [10] were 4.4 µg/mL (≈ 12.3 µM) and 5.2 µg/mL (≈ 14.5 µM), respectively. In addition, the inhibition at 10 µM in [6] was 0%; in data set [12], 12%; in [13] it was 29%; in [15], 0%; in [19] it was 4%; in data set [21], 4%. The Stability in data set [16] came out at 113%.
